According to ChEMBL document CHEMBL2150948, “Quinolinyl Pyrimidines: Potent Inhibitors of NDH-2 as a Novel Class of Anti-TB Agents” (ACS Med Chem Lett, 2012):
Values after ≈ are worked out from the molar mass of the structure shown.

What was measured:
[1] = Intrinsic clearance in mouse microsomes assessed per mg protein at 100 uM by HPLC analysis; assay type: ADME, Microsome
[2] = Toxicity in RBC assessed as hemolysis; assay type: cell-based; settings: erythrocyte
[3] = Inhibition of Mycobacterium tuberculosis NDH-2 by UV spectrophotometry
Outline: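 Purified Mtb NDH-2 at 1 nM in 50 mM Hepes-NaOH pH 7.5 with 100 mM NaCl, 0.008% Brij-35 and 300 μM NADH; reaction started with 50 μM menadione, run 1 h at 37 °C. NADH oxidation followed as fall in absorbance at 340 nm. Screening at 20 μM, then concentration-response for IC50.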

[4] = Fraction unbound in plasma at 20 uM after 18 hrs by equilibrium dialysis method; assay type: ADME, cell-free
[5] = Solubility of the compound in 0.1 M phosphate buffer after 24 hrs by UV/MS analysis; assay type: physicochemical
Outline: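 Solubility measured in presence of 2% (v/v) DMSO.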

[6] = Partition coefficient, log D of the compound; assay type: physicochemical; settings: octanol/water
Saccharomyces cerevisiae = assay: Antimicrobial activity against Saccharomyces cerevisiae; assay type: organism-based
[7] = test system: Mycobacterium tuberculosis; assay: Antimycobacterial activity against Mycobacterium tuberculosis assessed as growth inhibition after 5 days by MABA/resazurin assay; assay type: functional; settings: 120 h

Nc1nc(Nc2ccc3nc(-c4ccc(F)cc4)cc(N)c3c2)cc(-c2ccc(Cl)cc2)n1
microsomal CLint at 100 µM [1]: 13.4 µL/min/mg | MHC [2]: > 32 µg/mL | IC50 [3]: 0.043 µM | fraction unbound at 18 h, 20 µM [4]: 0.008 | solubility at 24 h [5]: 6 µM (≈ 2.74 µg/mL) | logD [6]: 3 | MIC (Saccharomyces cerevisiae): > 32 µg/mL | MIC [7]: 1.91 µM (≈ 0.873 µg/mL)

Cc1cccc(-c2cc(Nc3ccc4nc(-c5ccc(F)cc5)cc(N)c4c3)nc(N)n2)c1
MHC [2]: > 32 µg/mL | IC50 [3]: 0.096 µM | fraction unbound at 18 h, 20 µM [4]: 0.0144 | solubility at 24 h [5]: 70 µM (≈ 30.6 µg/mL) | logD [6]: 3.18 | MIC (Saccharomyces cerevisiae): > 32 µg/mL | MIC [7]: < 0.81 µM

Nc1nc(Nc2ccc3nc(-c4ccc(F)cc4)cc(N)c3c2)cc(-c2ccc(C(F)(F)F)cc2)n1
microsomal CLint at 100 µM [1]: < 4 µL/min/mg | MHC [2]: > 32 µg/mL | IC50 [3]: 0.081 µM | solubility at 24 h [5]: 2450 µM (≈ 1200 µg/mL) | logD [6]: 2.16 | MIC (Saccharomyces cerevisiae): > 32 µg/mL | MIC [7]: 2.88 µM (≈ 1.41 µg/mL)

Nc1nc(Nc2ccc3nc(-c4ccc(F)cc4)cc(N)c3c2)cc(-c2ccc(F)cc2)n1
MHC [2]: > 32 µg/mL | IC50 [3]: 0.053 µM | fraction unbound at 18 h, 20 µM [4]: 0.0249 | solubility at 24 h [5]: 12 µM (≈ 5.29 µg/mL) | logD [6]: 3.06 | MIC (Saccharomyces cerevisiae): > 32 µg/mL | MIC [7]: 1.14 µM (≈ 0.502 µg/mL)

Nc1nc(Nc2ccc3nc(-c4ccc(F)cc4)cc(N)c3c2)cc(-c2cccc(Cl)c2)n1
MHC [2]: > 32 µg/mL | IC50 [3]: 0.05 µM | solubility at 24 h [5]: 15 µM (≈ 6.85 µg/mL) | logD [6]: 3.06 | MIC (Saccharomyces cerevisiae): > 32 µg/mL | MIC [7]: 2.19 µM (≈ 1 µg/mL)

Nc1nc(Nc2ccc3nc(-c4ccc(F)cc4)cc(N)c3c2)cc(-c2ccccc2)n1
IC50 [3]: 0.073 µM | MIC [7]: 1.67 µM (≈ 0.706 µg/mL)

Nc1nc(Nc2ccc3nc(-c4ccc(F)cc4)cc(N)c3c2)cc(-c2ccccc2F)n1
IC50 [3]: 0.187 µM | MIC [7]: 3.21 µM (≈ 1.41 µg/mL)

COc1ccccc1-c1cc(Nc2ccc3nc(-c4ccc(F)cc4)cc(N)c3c2)nc(N)n1
IC50 [3]: < 0.62 µM | MIC [7]: 4.42 µM (≈ 2 µg/mL)

COc1cccc(-c2cc(N)c3cc(Nc4cc(-c5ccc(Cl)cc5)nc(N)n4)ccc3n2)c1
IC50 [3]: < 0.26 µM | MIC [7]: 2.13 µM (≈ 0.999 µg/mL)

Nc1nc(Nc2ccc3nc(-c4ccc(F)cc4)cc(N)c3c2)cc(-c2ccccn2)n1
IC50 [3]: 0.133 µM | MIC [7]: 9.45 µM (≈ 4 µg/mL)

CC(C)c1cc(Nc2ccc3nc(-c4ccc(F)cc4)cc(N)c3c2)nc(N)n1
IC50 [3]: 1.47 µM | MIC [7]: 7.28 µM (≈ 2.83 µg/mL)

CCc1cc(Nc2ccc3nc(-c4ccc(F)cc4)cc(N)c3c2)nc(N)n1
IC50 [3]: 2.4 µM | MIC [7]: 15.1 µM (≈ 5.66 µg/mL)

Cc1cc(Nc2ccc3nc(-c4ccc(F)cc4)cc(N)c3c2)nc(N)n1
IC50 [3]: 0.601 µM | MIC [7]: 22.2 µM (≈ 8 µg/mL)

Cc1cccc(-c2cc(Nc3ccc4nccc(N)c4c3)nc(N)n2)c1
IC50 [3]: 10.8 µM | MIC [7]: 48.9 µM (≈ 16.7 µg/mL)

Cn1ccc(-c2cc(Nc3ccc4nc(-c5ccc(F)cc5)cc(N)c4c3)nc(N)n2)n1
IC50 [3]: 1.38 µM | MIC [7]: 53.1 µM (≈ 22.6 µg/mL)

Nc1nc(Nc2cnc3ccccc3c2)cc(-c2cccc(Cl)c2)n1
IC50 [3]: 5.77 µM | MIC [7]: > 73 µM

Nc1nc(Nc2cnc3ccccc3c2)cc(-c2ccc(C(F)(F)F)cc2)n1
IC50 [3]: 2.05 µM | MIC [7]: 66.6 µM (≈ 25.4 µg/mL)

Cc1cc(Nc2ccc3nc(C)ccc3c2)nc(C)n1
IC50 [3]: > 100 µM | MIC [7]: > 121 µM
